ERAP1 inh: blocks human ERAP1 aminopeptidase activity; inhibition, % at 10.7 µM; recombinant ERAP1, Leu-AMC fluorescence, 60 min; 340,000 tested, 0.15% active; Q9NZ08; AID 652197;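 active = mean replicate inhibition of at least 30%, or all replicates individually reaching that 30% level; inactive = mean below 30% and not every replicate reaching it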
SIRT5 block: sirtuin-5 (human) deacylase inhibition. AID 652115. Purified SirT5, succinyl-peptide AMC, trypsin-coupled fluorescence. 330,000 tested, 1.1% active. inhibition, % at 15 µM; in the data active = inhibition above about 15%; inconclusive = no clear call, values can overlap the other calls
Target sequence (Q9NXA8 whole entry, looked up): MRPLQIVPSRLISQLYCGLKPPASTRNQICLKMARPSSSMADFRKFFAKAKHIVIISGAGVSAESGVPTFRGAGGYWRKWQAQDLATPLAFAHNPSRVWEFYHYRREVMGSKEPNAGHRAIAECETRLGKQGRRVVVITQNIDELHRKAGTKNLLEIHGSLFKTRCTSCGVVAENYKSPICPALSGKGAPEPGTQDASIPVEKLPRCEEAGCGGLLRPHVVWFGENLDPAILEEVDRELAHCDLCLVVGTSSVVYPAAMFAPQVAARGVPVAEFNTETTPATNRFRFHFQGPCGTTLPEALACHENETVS
CAL PDZ FP-1: inhibitors of human CAL PDZ peptide binding | AID 504414 | 330,000 tested, 0.02% active | Q9HD26 | inhibition, % at 20 µM | purified CAL PDZ, TMR-peptide fluorescence polarization, 1 h;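 active = highest replicate inhibition of at least 40%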
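System: tagged CAL PDZ domain. Schedule: 1 h room-temperature incubation prior to read. Signal: fluorescence polarization (mP). Measure: percent inhibition from loss of millipolarization.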
CAL PDZ FP-2: inhibitors of human CAL PDZ peptide binding; 300,000 tested, 0.92% active; Q9HD26; inhibition, % at 24.9 µM; AID 602252; purified CAL PDZ, TMR-peptide fluorescence polarization, 1 h;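 active = mean inhibition of at least 30% with at least half of replicates also reaching 30%; inconclusive = no clear call, values can overlap the other calls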
S100A4 inh HTS: blocks human S100A4 binding to myosin IIA peptide; P26447; S100A4/TAMRA-MyoIIA peptide fluorescence polarization; inhibition, % at 10.7 µM; 360,000 tested, 0.14% active; AID 652163;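 active = mean inhibition of at least 70% across replicates, with every replicate also reaching that level; inconclusive = mean inhibition reaches 70% but some replicates fall short; inactive = mean inhibition below 70%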
Target sequence (P26447 whole entry, looked up): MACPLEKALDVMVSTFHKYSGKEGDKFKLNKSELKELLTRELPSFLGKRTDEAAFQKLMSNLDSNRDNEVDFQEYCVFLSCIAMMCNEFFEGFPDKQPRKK
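Material: S100A4 monomer protein | Medium: HEPES pH 7.2 with CaCl2, KCl, NaCl, DTT, Triton | Reagent: Labelled myosin peptide probe, 5 nM | Doses: One dose per compound | Times: 5 min incubation before reading | Benchmarks: Neutral control DMSO, positive control TFP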
DENV2 CPE: inhibitors of DENV2 cytopathic effect. DENV2-infected cells, cytopathic effect rescue, plate reader. CPE inhibition, % at 9.99 µM. 350,000 tested, 1.7% active. AID 651640; in the data active = CPE inhibition above about 20%, passing the limit was not always enough; inconclusive = no clear call, values can overlap the other calls; tested in BHK-21 cells
Numbers stand for hits; n = inactive; u = inconclusive; x = no result shown; + = active, no number; ! = repeats disagree. A selection: hits, their analogues and other compounds. The true share with any hit is near 2.9%.

SMILES	ERAP1 inh	SIRT5 block	CAL PDZ FP-1	CAL PDZ FP-2	S100A4 inh HTS	DENV2 CPE
Cc1ccc(S(=O)(=O)N[C@@H]2CC[C@H](CC(=O)NCCN3CCCCC3)O[C@H]2CO)cc1	n	n	x	x	n	n
Cc1ccc(S(=O)(=O)N(C)CCCC(=O)NC(C)(C)C)cc1	n	n	n	n	n	n
COc1ccccc1C1Nc2ccccc2NC2=C1C(=O)CC(C)(C)C2 (centres undefined)	n	n	n	n	n	n
COc1ccc(S(=O)(=O)Nc2ccc3c(c2)C(=O)N([C@H](C)CO)C[C@@H](C)[C@@H](CN(C)Cc2ccc(C(F)(F)F)cc2)OCCCC[C@@H](C)O3)cc1	n	15	x	x	n	n
COCC(=O)Nc1ccc2c(c1)[C@H]1C[C@@H](CC(=O)N(C)C)O[C@H](CO)[C@H]1O2	n	n	x	x	n	n
CCOC(=O)C1=C(CN2CCOCC2)NC(=O)NC1c1cccc([N+](=O)[O-])c1 (centres undefined)	n	16	n	n	n	n
CCC(=O)N1CCCc2cc(S(=O)(=O)N3CCN(C4CCCCC4)CC3)ccc21	x	x	x	42	x	x
COc1cccc(S(=O)(=O)N[C@@H]2C=C[C@@H](CC(=O)NCc3ccncc3)O[C@H]2CO)c1	n	n	x	x	n	n
C[C@@H]1CN([C@H](C)CO)C(=O)c2cc(C3=CCCC3)cnc2O[C@@H]1CN(C)Cc1ccc(C(=O)O)cc1	n	n	x	x	n	n
C[C@@H]1CCCCO[C@@H](CN(C)C(=O)NC2CCCCC2)[C@H](C)CN([C@H](C)CO)C(=O)c2cc(NC(=O)Nc3ccc(F)cc3)ccc2O1	n	n	x	x	n	n
Cc1ccc(S(=O)(=O)Nc2ccc3c(c2)C(=O)N([C@@H](C)CO)C[C@H](C)[C@@H](CN(C)C(=O)NC(C)C)O3)cc1	x	x	x	x	n	n
C[C@H](CO)N1C[C@H](C)[C@@H](CN(C)Cc2ccc(Cl)c(Cl)c2)Oc2ccc(NC(=O)Nc3cccc4ccccc34)cc2CC1=O	n	n	x	x	n	n
CCOC(=O)Cc1csc(NC(=O)CCc2ccccc2)n1	n	n	n	x	n	n
CC(C)CC1NC(=O)N(CC(=O)N(C)C2CCCCC2)C1=O (centres undefined)	n	n	n	108	n	n
COc1ccc2c3c([nH]c2c1)[C@@H](CO)N(C(=O)Nc1ccc(F)cc1)CC31CN(S(=O)(=O)c2cccs2)C1	x	x	x	x	x	n
CC(=O)N1[C@H](CO)[C@H](c2ccc(C3=CCCC3)cc2)[C@H]1CNC(=O)CC1CC1	n	n	x	x	n	n
Nc1ccc(CC(N)c2csc(Nc3cc(Oc4ccccc4)ncn3)n2)cc1 (centres undefined)	n	n	x	x	n	46
C[C@@H]1CN([C@H](C)CO)C(=O)c2cccc(NC(=O)c3ccc(-c4nccs4)cc3)c2O[C@@H]1CN(C)Cc1ccc(Oc2ccccc2)cc1	n	21	x	x	n	n
C[C@H](CO)N1C[C@H](C)[C@H](CN(C)C(=O)CN(C)C)Oc2ncc(C#Cc3ccccc3)cc2C1=O	n	n	x	x	n	50.6
C[C@@H]1CN([C@@H](C)CO)C(=O)c2cc(NC(=O)Nc3cccc4ccccc34)ccc2O[C@@H](C)CCCCO[C@@H]1CN(C)S(=O)(=O)c1ccc(F)cc1	n	n	x	x	n	21
N#Cc1ccc(-c2ccc3c(c2)[C@@H]2[C@@H](CCN2S(=O)(=O)c2ccccc2F)[C@H](CO)N3)cc1	x	x	x	x	x	n
Cc1ccccc1S(=O)(=O)NCC[C@@H]1CC[C@H](NC(=O)C2CCCC2)[C@@H](CO)O1	n	n	x	x	n	22.9
C[C@@H]1CN([C@H](C)CO)C(=O)c2cc(NC(=O)Nc3ccc(F)cc3)ccc2O[C@@H](C)CCCCO[C@H]1CN(C)C(=O)NC1CCCCC1	n	n	x	x	n	21
C[C@@H]1CN([C@H](C)CO)C(=O)c2cc(C3=CCCC3)cnc2O[C@@H]1CN(C)Cc1ccc(F)cc1	n	n	x	x	105	n
CCN1/C(=C/C=C/c2oc3ccc(-c4ccccc4)cc3[n+]2CC)Oc2ccc(-c3ccccc3)cc21	n	n	n	36	+	n
SMILES	ERAP1 inh	SIRT5 block	CAL PDZ FP-1	CAL PDZ FP-2	S100A4 inh HTS	DENV2 CPE
COc1ccccc1NC(=O)N[C@H]1CC[C@H](CCn2cc(-c3ccccc3OC)nn2)O[C@H]1CO	n	n	x	x	n	u
CNC(=O)c1cccc(NC(=O)CCCNC(=O)c2ccc(Cl)cc2)c1	n	n	n	66	n	n
C[C@@H]1CN([C@@H](C)CO)C(=O)c2cc(C3=CCCC3)cnc2O[C@H]1CN(C)Cc1ccc(F)cc1	n	n	x	x	n	n
Cc1cc(-c2cc(C)c(N)cc2C)c(C)cc1N	n	19	n	x	n	n
COc1ccc(NC(=O)N(C)C[C@@H]2Oc3ncc(C#CC(C)C)cc3C(=O)N([C@@H](C)CO)C[C@@H]2C)cc1	n	n	x	x	n	53
COc1ccc(S(=O)(=O)N(C)C[C@@H]2OCCCC[C@@H](C)Oc3ccc(NS(=O)(=O)c4ccc(C)cc4)cc3C(=O)N([C@@H](C)CO)C[C@H]2C)cc1	n	17	x	x	n	n
O=C(C[C@H]1CC[C@@H]2[C@H](COC[C@@H](O)CN2C(=O)c2ccncc2)O1)NC1Cc2ccccc2C1	n	n	x	x	n	n
Cc1ccc(S(=O)(=O)N(C)C[C@@H]2Oc3c(NC(=O)c4ccncc4)cccc3C(=O)N([C@H](C)CO)C[C@@H]2C)cc1	n	n	x	x	n	n
O=C(CC1CC1)N1CC(=O)N2[C@H](CO)[C@H](c3ccc(C#Cc4cccc(F)c4)cc3)[C@@H]2C1	n	n	x	x	n	n
CCC1=C(OC(=O)N(CC)CC)N2C(=O)OC(=NCC(=O)OC)[C@]2(Cc2ccccc2)[C@H]2C1=CC[C@H]1C(=O)NC(=O)[C@H]12	n	x	n	n	n	23
COC(=O)c1cc(NC(=O)CSc2nnc(N)s2)ccc1Cl	n	n	n	n	n	n
C[C@H]1CCCCO[C@H](CN(C)C(=O)Cc2ccccc2)[C@@H](C)CN([C@@H](C)CO)C(=O)c2cc(NC(=O)NC3CCCCC3)ccc2O1	x	x	x	x	x	25
COc1ccc(NC(=O)N(C)C[C@H]2Oc3ccc(NC(=O)c4ccncc4)cc3CC(=O)N([C@H](C)CO)C[C@@H]2C)cc1	n	n	x	x	n	n
COCC(=O)N1[C@H](CO)[C@@H](c2ccccc2)[C@@H]1CNC(=O)c1ccccn1	n	15	x	x	n	n
COc1ccc2c3c(n(C)c2c1)[C@@H](CO)N(C(=O)Nc1ccc(F)cc1)CC31CCN(C(=O)Cc2ccncc2)CC1	n	x	x	x	n	40
COc1ccccc1NC(=O)N1CC(=O)N2[C@H](C1)[C@H](c1ccc(C#Cc3ccc(F)cc3)cc1)[C@@H]2CO	n	n	x	x	n	n
O=C(NCC1CCCN(Cc2cccc(F)c2)C1)c1cccc2ccccc12 (centres undefined)	n	x	n	68	n	n
Cc1cc(SCC(=O)NCCCN2CCCC2=O)nc2ccccc12	n	n	n	n	n	n
O=C(NC1CCCC1)[C@H]1[C@H](CO)[C@H]2Cn3c(ccc(-c4ccncc4)c3=O)[C@H]2N1CCc1ccccc1	n	19	x	x	n	n
C[C@@H]1CN([C@@H](C)CO)C(=O)c2cc(/C=C/c3ccccc3)cnc2O[C@H]1CN(C)S(=O)(=O)c1ccccc1	n	n	x	x	n	n
COc1ccc(S(=O)(=O)N2CCCCCC2)cc1NC(C)C(=O)Nc1ccc(NC(C)=O)cc1 (centres undefined)	n	n	n	48	n	n
Cn1c(=O)c2c(nc3n2CC(O)CN3c2ccc(O)cc2)n(C)c1=O (centres undefined)	n	n	n	n	n	39
